Data set [1] deals with PA-1. The data set can be described thus: Reversible growth inhibitory activity of human PA1 cells at 20 to 40 uM preincubated for 24 hrs followed by 24 hrs recovery by microscopic analysis. The class given is functional, cell-based. In short, it runs like this:
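PA-1 cells in active growth, exposed 24 h to a range of concentrations. Compound removed, cells washed extensively and regrown 24 h in fresh medium without compound. Cells imaged, then triplicate dishes trypsinized and counted blind on a hemacytometer (four corners). Three independent experiments.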

For data set [2], the target named is Lysine-specific histone demethylase 1A (Mus musculus) (UniProt Q6ZQ88). The data set can be described thus: Inhibition of LSD1 in mouse F9 cells assessed as downregulation of OCT4 protein at 20 to 40 uM by Western blot analysis. The class given is cell-based. In short, it runs like this:
(§1)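 F9 cells exposed 30 h to a range of concentrations, then lysed directly in 0.5% SDS lysis buffer with protein loads equalized. SOX2 and OCT4 detected by Western blot, actin as loading control, bands quantified.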
A general note: A western blot detects proteins with antibodies after separation by electrophoresis.

The test system of data set [3] is NIH3T3. The experiment in a line: Growth inhibition of mouse NIH/3T3 cells at 20 to 40 uM after 30 hrs by microscopic analysis. It counts as cell-based. Particulars: nih3t3, 30 h. Put shortly:
(§2)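 F9 or NIH3T3 cells in active growth, exposed 30 h to a range of concentrations with DMSO controls, then imaged by microscope. Triplicate dishes trypsinized and counted blind on a hemacytometer (four corners, mean cells per dish). Control vs treated compared by two-tailed equal-variance t-test.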

The target in data set [4] is Lysine-specific histone demethylase 1A (Homo sapiens) (UniProt O60341). The experiment in a line: Inhibition of LSD1 in human PA1 cells assessed as downregulation of OCT4 protein expression at 20 uM after 16 hrs by Western blot analysis. The class given is cell-based. In short, it runs like this: (§3)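 PA-1 cells in log-phase growth were exposed to CBB3001 for 16 hours and lysed directly in buffer containing 0.5% SDS. Equalized lysates were Western blotted for SOX2, OCT4, LSD1, H3K4me1/2/3 and histone H3 using specific antibodies, with band quantification.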

In data set [5] the test system is PA-1. The experiment in a line: Effect on H3K4me3 levels in human PA1 cells at 20 uM after 16 hrs by Western blot analysis. The class given is functional, cell-based. In short, it runs like this: (§4)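 HCT116 or PA-1 cells exposed 16 h to a range of concentrations. Total histones extracted. Mono-, di- and trimethylated H3K4 and total histone H3 detected by Western blot with specific antibodies and quantified.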

Data set [6] deals with F9. The data set can be described thus: Growth inhibition of mouse F9 cells at 20 to 40 uM after 30 hrs by microscopic analysis. The class given is functional, cell-based. Put shortly:
as §2

The target of data set [7] is Lysine-specific histone demethylase 1A (Homo sapiens) (UniProt O60341). The data set can be described thus: Inhibition of LSD1 in human PA1 cells assessed as increase in H3K4me2 levels at 20 uM after 16 hrs by Western blot analysis. The class given is cell-based. In short, it runs like this:
(§5)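 Actively growing HCT116 or PA-1 cells were treated with CBB3001 or DMSO vehicle for 16 hours. Total histones were extracted, and mono-, di- and trimethylated H3K4 and total histone H3 were probed by Western blot with specific antibodies and quantified. Treatments were run in technical triplicate.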

For data set [8] the target is unchanged. The experiment in a line: Inhibition of LSD1 in human HCT116 cells assessed as increase in H3K4me1 levels at 20 uM after 16 hrs by Western blot analysis. The class given is cell-based. Put shortly:
as §5

Data set [9] concerns HCT-116. The data set can be described thus: Effect on H3K4me3 levels in human HCT116 cells at 20 uM after 16 hrs by Western blot analysis. The class given is functional, cell-based. In short, it runs like this: as §4
The target in data set [10] is Lysine-specific histone demethylase 1A (Homo sapiens) (UniProt O60341). The data set can be described thus: Inhibition of LSD1 in human PA1 cells assessed as downregulation of SOX2 protein expression at 20 to 40 uM after 16 hrs by Western blot analysis. It counts as cell-based. In short, it runs like this: as §3
The target is the same in data set [11]. The experiment in a line: Inhibition of LSD1 in human PA1 cells assessed as downregulation of SOX2 protein at 10 to 40 uM after 16 hrs by Western blot analysis.
Data set [12] has the same target. The data set can be described thus: Inhibition of LSD1 in human PA1 cells assessed as downregulation of OCT4 protein at 10 to 40 uM after 16 hrs by Western blot analysis.
Data set [13] has the same target. The data set can be described thus: Inhibition of LSD1 in human HCT116 cells assessed as increase in H3K4me2 levels at 20 uM after 16 hrs by Western blot analysis. The class given is cell-based. In short, it runs like this:
as §5

The target is the same in data set [14]. The experiment in a line: Inhibition of LSD1 in human PA1 cells assessed as increase in H3K4me1 levels at 20 uM after 16 hrs by Western blot analysis. The class given is cell-based. Put shortly: as §5
The subject of data set [15] is PA-1. The experiment in a line: Cytotoxicity against human PA1 cells assessed as cell growth inhibition at 5 to 20 uM after 12 to 16 hrs by microscopic analysis. The class given is functional, cell-based. Put shortly: (§6)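 Actively growing HCT116 or PA-1 cells (30–50% confluent), DMSO vehicle control, exposed 16 h over a range of concentrations. Cells imaged by microscope (10×10 lens). Triplicate dishes trypsinized, diluted, spotted blind on a hemacytometer, four corners counted for mean cells per dish. Treated vs control compared by two-tailed t-test. Three independent experiments.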

Data set [16] concerns HCT-116. The experiment in a line: Cytotoxicity against human HCT116 cells assessed as cell growth inhibition at >40 uM after 16 hrs by microscopic analysis. The class given is functional, cell-based. Put shortly: as §6
In data set [17] the target is Lysine-specific histone demethylase 1A (Mus musculus) (UniProt Q6ZQ88). The data set can be described thus: Inhibition of LSD1 in mouse F9 cells assessed as downregulation of SOX2 protein at 20 to 40 uM by Western blot analysis. The class given is cell-based. Put shortly: as §1
Data set [18] has as its system F9. The data set can be described thus: Cytotoxicity against mouse F9 cells at 2 uM after 16 to 30 hrs hrs by microscopic analysis. The class given is functional, cell-based. In short, it runs like this: (§7)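 Actively growing (30–50% confluent) cells were given a single 2 μM dose, with DMSO as the vehicle control, for 16 h. They were imaged by microscopy with a 10×10 lens. Triplicate dishes (technical repeats) were trypsinised, diluted and blindly counted on a hemacytometer, averaging the four corner squares to give cells per dish. Treated and control means were compared by two-tailed t-test.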

The subject of data set [19] is PA-1. The data set can be described thus: Cytotoxicity against human PA1 cells at 2 uM after 16 to 30 hrs hrs by microscopic analysis. The class given is functional, cell-based. Put shortly: as §7
Data set [20] concerns HCT-116. The experiment in a line: Cytotoxicity against human HCT116 cells at 2 uM after 16 to 30 hrs hrs by microscopic analysis. The class given is functional, cell-based. Put shortly:
as §7

SMILES strings stand for the structures. The source made the active and inactive calls. The calls are words filed in the database; no cut-off is given here.

For `CC(C)(C)OC(=O)N[C@@H]1C[C@H]1c1ccc(OC(=O)OC(C)(C)C)cc1`, the “growth inhibition (GI)” value in data set [1] and in data set [16] was “inactive” each time. Further, the inhibition entry in data set [2], in data set [4], in data set [7], in [8], in [10] and in data set [11] was “Active” each time. The inhibition entry in data set [12], in [13], in data set [14] and in data set [17] was “Active” throughout. In data set [3], the “growth inhibition (GI)” value is on record as “Non-Toxic”. In addition, the outcome in data set [5] and in data set [9] was inactive. Moreover, the “growth inhibition (GI)” value in [6] and in [15] was “Active” in each case.
Take `N[C@H]1CC[C@H](N[C@@H]2C[C@H]2c2ccccc2)CC1`: the outcome in data set [18], in [19] and in [20] was Active.
